# Source: ChEMBL document CHEMBL1159100, “Synthesis and antibacterial activity of benzyl-[3-(benzylamino-methyl)-cyclohexylmethyl]-amine derivatives” (Bioorg Med Chem Lett, 2010)
# Tests used:
# [1] = system: Staphylococcus aureus; experiment: Antimicrobial activity against Staphylococcus aureus after 24 hrs by microdilution assay; type: functional
# Method in brief: (§1)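 NCCLS broth microdilution, final 100 µL. Bacteria grown in standard media to exponential phase. Compounds in 5% DMSO serially diluted; ~2–5 × 10^5 cells per well, 37 °C, 24 h, shaking 200 rpm. Growth read spectrophotometrically; percent survival relative to a drug-free 5% DMSO growth control; medium-only sterility control. MIC derived from survival data.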
# [2] = Toxicity in human RBC up to 512 ug/ml; type: cell-based; details: erythrocyte
# Method in brief: (§2)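 Fresh human erythrocytes, 4% v/v in 35 mM phosphate buffer with 150 mM NaCl, incubated with test sample 1 h at 37 °C. After centrifugation, supernatant absorbance read at 414 nm. 0.1% Triton X-100 lysis taken as 100% hemolysis. Tested at concentrations up to 512 µg/mL.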
# [3] = system: Escherichia coli; experiment: Antimicrobial activity against Escherichia coli after 24 hrs by microdilution assay; type: functional; method in brief: as §1
# [4] = system: Pseudomonas aeruginosa; experiment: Antimicrobial activity against Pseudomonas aeruginosa after 24 hrs by microdilution assay; type: functional; method in brief: as §1
# [5] = system: Staphylococcus epidermidis; experiment: Antimicrobial activity against Staphylococcus epidermidis after 24 hrs by microdilution assay; type: functional; method in brief: as §1
# [6] = Toxicity in human RBC assessed as hemolytic activity at 512 ug/ml; type: cell-based, Erythrocyte; details: red blood cells (RBC), read-out: Activity; method in brief: as §2
MIC [1] [µg/mL],MIC [3] [µg/mL],MIC [4] [µg/mL],MIC [5] [µg/mL],SMILES,Activity [2],hemolysis at 512 ug/ml [6] [%]
> 250,> 250,0.5,1,Cc1ccc(CNCC2CCCC(CNCc3ccc(C)cc3)C2)cc1 (configuration not stated),Non-toxic,–
0.02,> 250,> 250,> 250,O=[N+]([O-])c1cccc(CNCC2CCCC(CNCc3cccc([N+](=O)[O-])c3)C2)c1 (configuration not stated),–,–
> 250,> 250,0.032,0.125,Brc1ccc(CNCC2CCCC(CNCc3ccc(Br)cc3)C2)cc1 (configuration not stated),Non-toxic,–
> 250,> 250,> 250,> 250,Cc1ccccc1CNCC1CCCC(CNCc2ccccc2C)C1 (configuration not stated),Non-toxic,–
> 250,> 250,> 250,> 250,Fc1cccc(CNCC2CCCC(CNCc3cccc(F)c3)C2)c1 (configuration not stated),–,–
> 250,> 250,0.125,0.125,CC(C)c1ccc(CNCC2CCCC(CNCc3ccc(C(C)C)cc3)C2)cc1 (configuration not stated),–,4
> 250,> 250,> 250,> 250,Cc1ccc(CNCC2CCCC(CNCc3ccc(C)cc3C)C2)c(C)c1 (configuration not stated),–,–
> 250,> 250,0.125,0.125,Brc1cccc(CNCC2CCCC(CNCc3cccc(Br)c3)C2)c1 (configuration not stated),Non-toxic,–
> 250,> 250,> 250,> 250,Fc1ccc(CNCC2CCCC(CNCc3ccc(F)cc3)C2)cc1 (configuration not stated),–,–
0.004,0.016,0.002,0.004,CCCCc1ccc(CNCC2CCCC(CNCc3ccc(CCCC)cc3)C2)cc1 (configuration not stated),–,4
> 250,> 250,1,1,Cc1cccc(CNCC2CCCC(CNCc3cccc(C)c3)C2)c1 (configuration not stated),Non-toxic,–
> 250,> 250,> 250,> 250,Cc1ccc(C)c(CNCC2CCCC(CNCc3cc(C)ccc3C)C2)c1 (configuration not stated),–,–
0.016,0.002,0.004,0.008,CC(C)(C)c1ccc(CNCC2CCCC(CNCc3ccc(C(C)(C)C)cc3)C2)cc1 (configuration not stated),–,4
> 250,0.016,0.016,0.016,CCCc1ccc(CNCC2CCCC(CNCc3ccc(CCC)cc3)C2)cc1 (configuration not stated),–,4
> 250,> 250,0.125,> 250,Cc1ccc(CNCC2CCCC(CNCc3ccc(C)c(C)c3)C2)cc1C (configuration not stated),Non-toxic,–
0.01,0.001,–,0.02,CN(C)[C@@H]1C(O)=C(C(N)=O)C(=O)[C@@]2(O)C(O)=C3C(=O)c4c(O)cccc4[C@@](C)(O)[C@H]3C[C@@H]12 [TETRACYCLINE],–,–
> 250,> 250,1,0.25,Cc1cc(C)cc(CNCC2CCCC(CNCc3cc(C)cc(C)c3)C2)c1 (configuration not stated),Non-toxic,–
> 250,> 250,0.125,0.25,CCc1ccc(CNCC2CCCC(CNCc3ccc(CC)cc3)C2)cc1 (configuration not stated),–,0.5
> 250,> 250,> 250,> 250,c1ccc(CNCC2CCCC(CNCc3ccccc3)C2)cc1 (configuration not stated),–,–
> 250,> 250,0.125,0.25,Clc1cccc(CNCC2CCCC(CNCc3cccc(Cl)c3)C2)c1 (configuration not stated),Non-toxic,–
> 250,> 250,> 250,> 250,Clc1cccc(Cl)c1CNCC1CCCC(CNCc2c(Cl)cccc2Cl)C1 (configuration not stated),Non-toxic,–
0.025,> 250,0.032,0.065,Clc1ccc(CNCC2CCCC(CNCc3ccc(Cl)cc3)C2)cc1 (configuration not stated),Non-toxic,–
